Experimental findings from ChEMBL document CHEMBL1773067 are described below.

Data set [1] concerns the target T1, Phosphotyrosine-protein phosphatase PTPB (Mycobacterium tuberculosis) (UniProt P96830).
T1 sequence (whole entry): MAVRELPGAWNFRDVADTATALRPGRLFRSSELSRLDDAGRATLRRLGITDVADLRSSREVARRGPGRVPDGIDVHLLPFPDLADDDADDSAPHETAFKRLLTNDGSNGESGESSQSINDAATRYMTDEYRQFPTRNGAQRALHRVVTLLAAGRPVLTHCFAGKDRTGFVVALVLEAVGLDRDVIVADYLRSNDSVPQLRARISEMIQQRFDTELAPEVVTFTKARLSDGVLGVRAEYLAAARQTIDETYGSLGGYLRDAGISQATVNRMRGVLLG
Put plainly: Inhibition of Mycobacterium tuberculosis N-terminal His6-tagged PTPB at 20 uM using pNPP as substrate.

Data set [2] concerns the target T1, Phosphotyrosine-protein phosphatase PTPB (Mycobacterium tuberculosis). Put plainly: Inhibition of Mycobacterium tuberculosis PTPB expressed in mouse RAW 264.7 cells assessed as restoration of IFN gamma-induced ERK1/ERK2 phosphorylation after 30 mins by Western blotting. In kind it is cell-based. Put shortly: (§1)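 RAW 264.7 macrophages (DMEM, 10% FBS, 37°C, 5% CO₂) stably expressing HA-tagged mPTPB (electroporation, G418 0.5 mg/ml selection 2 weeks). Cells at 80% confluency lysed in Triton X-100 buffer with phosphatase/protease inhibitors; pERK1/2 detected by western blot.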
For orientation: In western blotting, separated proteins are transferred to a membrane and probed.

For data set [3], the target named is T2, Phosphotyrosine-protein phosphatase PTPB (Mycobacterium tuberculosis, UniProt P96830).
T2 sequence (P96830 whole entry): T1 sequence (whole entry)
Put plainly: Inhibition of Mycobacterium tuberculosis N-terminal His6-tagged PTPB preincubated with compound for 30 mins before pNPP substrate addition by microplate spectrophotometer analysis.

In data set [4] the target is T2, Phosphotyrosine-protein phosphatase PTPB. Put plainly: Inhibition of Mycobacterium tuberculosis PTPB expressed in Escherichia coli after 5 mins by microplate spectrophotometer analysis.
For data set [5] the target is unchanged. Put plainly: Inhibition of Mycobacterium tuberculosis N-terminal His6-tagged PTPB.
For data set [6] the target is unchanged. Put plainly: Competitive inhibition of Mycobacterium tuberculosis N-terminal His6-tagged PTPB assessed as production of p-nitrophenol from pNPP substrate by Lineweaver-Burk plot analysis.
For data set [7], the target named is T1, Phosphotyrosine-protein phosphatase PTPB (Mycobacterium tuberculosis). Put plainly: Inhibition of Mycobacterium tuberculosis PTPB expressed in mouse RAW 264.7 cells assessed as restoration of IFN gamma-induced ERK1/ERK2 phosphorylation at 15 uM after 30 mins by Western blotting. The data set is classed as cell-based. In a few lines: as §1
For data set [8], the system named is J774.A1. Put plainly: Cytotoxicity at mouse J774A1 cells up to 100 uM after 72 hrs by MTS assay. In kind it is cell-based. The following applies: j774.a1, 72 h. In a few lines: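 J774A.1 cells exposed 72 h; viability from MTS conversion to formazan.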
Data set [9] relates to Mycobacterium tuberculosis. Put plainly: Potentiation of IFN-gamma-induced antimycobacterial activity against Mycobacterium tuberculosis Erdman ATCC 35801 infected in mouse J774A.1 cells assessed as decrease in bacterial load at 10 uM after 7 days. In kind it is functional, organism-based. In a few lines:
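J774A.1 macrophages on cover slips infected 1 h at 37°C with M. tuberculosis Erdman (1-3 x10⁵ CFU/ml), rinsed, 16 h at 37°C/5% CO₂, then compound 10 µM with amikacin and IFN-γ 50 U/mL; triplicates. After 7 days cells lysed with 0.25% SDS, dilutions plated on 7H11 agar, colonies counted after 2-3 weeks.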

Data set [10] relates to Mycobacterium tuberculosis. Put plainly: Antimycobacterial activity against Mycobacterium tuberculosis Erdman ATCC 35801 after 7 days by microplate alamar blue assay. The data set is classed as functional. The following applies: Erdman ATCC 35801, 168 h. In a few lines: (§2)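 MABA read-out after 7 day incubation in Middlebrook 7H12 medium against replicating M. tuberculosis cultures.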
For orientation: The colour change of resazurin is a common sign of viable cells or microbes.

Data set [11] relates to Mycobacterium tuberculosis. Put plainly: Antimycobacterial activity against Mycobacterium tuberculosis H37Rv after 7 days by microplate alamar blue assay. In kind it is functional. Particulars: 168 h. In a few lines: as §2
The target in data set [12] is T1, Phosphotyrosine-protein phosphatase PTPB (Mycobacterium tuberculosis). Particulars: RAW, 5 to 10 uM.
Data set [13] addresses T2, Phosphotyrosine-protein phosphatase PTPB. Put plainly: Non-competitive inhibition of Mycobacterium tuberculosis N-terminal His6-tagged PTPB assessed as production of p-nitrophenol from pNPP substrate by Lineweaver-Burk plot analysis.
The target of data set [14] is T1, Phosphotyrosine-protein phosphatase PTPB (Mycobacterium tuberculosis). Put plainly: Inhibition of Mycobacterium tuberculosis PTPB expressed in mouse RAW 264.7 cells assessed as restoration of IFN gamma-induced ERK1/ERK2 phosphorylation at 10 uM after 30 mins by Western blotting. In kind it is cell-based. Put shortly:
as §1

As usually defined, the IC50 is the concentration that gives 50% inhibition. One may read the Ki as a dissociation constant, usually derived from enzyme kinetics or from competition with a known ligand. For orientation: MIC means the lowest concentration that inhibits growth of the organism. Higher therefore signals a less susceptible organism.

Activity calls are given as the source filed them. The calls are words filed in the database; no cut-off is given here. Some results are limits rather than exact numbers.

Consider `CC(NC(=O)C(=O)N1CCCCC1)C(c1cccs1)N1CCN(c2ccccc2)CC1` (configuration not stated), for which the inhibition entry in [1] is “inactive”.

In the case of `CC(NC(=O)C(=O)NCc1cccnc1)C(c1cccs1)N1CCN(c2ccc(F)cc2)CC1` (configuration not stated), the inhibition entry in data set [2] was “Dose-dependent effect”. Also, the IC50 in data set [3] came out at 14 µM; in [4], 11.5 µM; in data set [5], 9.1 µM. Moreover, the Ki in data set [6] was determined as 4 µM.

Regarding `CCN1CCN(C(c2cccs2)C(C)NC(=O)C(=O)N2CCOCC2)CC1` (configuration not stated), the inhibition entry in data set [1] was “inactive”.

For the molecule `COc1ccc(N2CCN(C(c3cccs3)C(C)NC(=O)C(=O)N3CCCCC3)CC2)cc1` (configuration not stated), the inhibition entry in [7] and in data set [1] was “inactive” throughout.

Take `COc1ccc(N2CCN(C(c3cccs3)C(C)NC(=O)C(=O)NCc3ccco3)CC2)cc1` (configuration not stated): the inhibition entry in [2] was “Dose-dependent effect”. Also, the values for the IC50 in [3], in data set [4] and in [5] were 6.3 µM, 5.6 µM and 4.8 µM, respectively. Further, in data set [8], the Activity result is “Non-toxic”. Further, the outcome in data set [9] was Active. Moreover, the MIC in data set [10] and in [11] was above 100 µM each time. The inhibition constant Ki in data set [6] was determined as 3.2 µM.

Take `O=C1Nc2ccc(S(=O)(=O)NCCO)c3cccc1c23`: the inhibition entry in [1] is “inactive”.

Regarding `COc1ccccc1CNC(=O)C(=O)NC(C)C(c1cccs1)N1CCN(c2ccc(F)cc2)CC1` (configuration not stated), the half-inhibitory concentration (IC50) in [3] amounted to 15.8 µM; in [5], 11.4 µM.

As for `CC(NC(=O)C(=O)N1CCCCC1)C(c1cccs1)N1CCN(c2ccc(F)cc2)CC1` (configuration not stated), the inhibition result in data set [1] is “inactive”.

`CCCCc1ccc(NS(=O)(=O)c2ccc3c4c(cccc24)C(=O)N3)cc1`: the inhibition entry in data set [12] was “Active”. Also, the IC50 came out at 1.4 µM in data set [3], 1.3 µM in data set [4] and 1.2 µM in data set [5]. Further, the Activity entry in [8] is given as “Non-toxic”. In [9], the outcome was Active. The MIC in [10] and in data set [11] was above 100 µM each time. Also, in data set [13], the Ki was 1.1 µM.

On to `O=C1Nc2ccc(S(=O)(=O)NCc3ccccc3)c3cccc1c23`, for which, in [1], the inhibition entry was “inactive”.

In the case of `CC(NC(=O)C(=O)N1CCCCC1)C(c1cccs1)N1CCN(C)CC1` (configuration not stated), the inhibition result in data set [1] is “inactive”.

On to `COc1ccc(N2CCN(C(c3cccs3)C(C)NC(=O)C(=O)N3CCCC3)CC2)cc1` (configuration not stated), for which, in data set [1], the inhibition result was “inactive”.

On to `Cc1cccc(NS(=O)(=O)c2ccc3c4c(cccc24)C(=O)N3)c1C`, for which the inhibition result in data set [1] is “inactive”.

For the molecule `CC(NC(=O)C(=O)NCCc1c[nH]c2ccccc12)C(c1cccs1)N1CCN(c2ccc(F)cc2)CC1` (configuration not stated), the IC50 in data set [3] turned out to be 17.5 µM; in [5], 12.1 µM.

On to `O=C1Nc2ccc(S(=O)(=O)N3CCOCC3)c3cccc1c23`, for which the inhibition result in [1] is “inactive”.

Take `CCCCCOC(=O)c1c(C)oc2ccc(NS(=O)(=O)c3ccc4c5c(cccc35)C(=O)N4)cc12`: the values for the IC50 in data set [3] and in [5] were 20.8 µM and 21.1 µM, respectively.

On to `O=C1Nc2ccc(S(=O)(=O)Nc3cc(Cl)c(O)c4ccccc34)c3cccc1c23`, for which the IC50 in data set [3] was determined as 12.8 µM; in data set [5], 15.5 µM.

Consider `O=C1Nc2ccc(S(=O)(=O)Nc3ccc4oc5c(c4c3)CCCC5)c3cccc1c23`, for which the IC50 turned out to be 10.8 µM in [3] and 10.3 µM in [5].

Regarding `CC(NC(=O)C(=O)NCc1ccco1)C(c1cccs1)N1CCN(C)CC1` (configuration not stated), in data set [1], the inhibition result was “inactive”.

For `CCN1CCN(C(c2cccs2)C(C)NC(=O)C(=O)NCCc2c[nH]c3ccccc23)CC1` (configuration not stated), in data set [1], the inhibition entry was “inactive”.

Turning to `Cc1ccccc1NS(=O)(=O)c1ccc2c3c(cccc13)C(=O)N2`, the inhibition entry in [1] was “inactive”.

On to `O=C1Nc2ccc(S(=O)(=O)N(CCO)CCO)c3cccc1c23`, for which the inhibition result in data set [1] is “inactive”.

As for `CC(NC(=O)C(=O)NCc1ccc2c(c1)OCO2)C(c1cccs1)N1CCN(c2ccccc2)CC1` (configuration not stated), the IC50 worked out at 25.1 µM in data set [3] and 30.4 µM in data set [5].

Regarding `Cc1oc2ccc(NS(=O)(=O)c3ccc4c5c(cccc35)C(=O)N4)cc2c1C(=O)OC(C)C`, the inhibition result in data set [1] is “inactive”.

For `CCCCCCCOC(=O)c1c(C)oc2ccc(NS(=O)(=O)c3ccc4c5c(cccc35)C(=O)N4)cc12`, the IC50 in data set [3] came to 22.8 µM; in data set [5] it was 19.5 µM.

Take `NS(=O)(=O)c1ccc2c3c(cccc13)C(=O)N2`: the inhibition entry in data set [1] and in data set [14] was “inactive” each time.

`CNS(=O)(=O)c1ccc2c3c(cccc13)C(=O)N2`: in data set [1], the inhibition entry was “inactive”.

For the molecule `CC(NS(=O)(=O)c1ccc2c3c(cccc13)C(=O)N2)C1C2CC3CC(C2)CC1C3` (configuration not stated), the inhibition entry in [1] was “inactive”.
